Reference: ChEMBL document CHEMBL1909618, “Non-steroidal dissociated glucocorticoid agonists: indoles as A-ring mimetics and function-regulating pharmacophores” (Bioorg Med Chem Lett, 2011)

Columns and labels:
[1] = biological target: T1, Glucocorticoid receptor (Homo sapiens) (UniProt P04150); assay: Transactivation activity of glucocorticoid receptor in HFF assessed as induction of aromatase activity by measuring beta-estradiol activity after 18 to 24 hrs by ELISA relative to Dexamethasone
T1 sequence (whole entry): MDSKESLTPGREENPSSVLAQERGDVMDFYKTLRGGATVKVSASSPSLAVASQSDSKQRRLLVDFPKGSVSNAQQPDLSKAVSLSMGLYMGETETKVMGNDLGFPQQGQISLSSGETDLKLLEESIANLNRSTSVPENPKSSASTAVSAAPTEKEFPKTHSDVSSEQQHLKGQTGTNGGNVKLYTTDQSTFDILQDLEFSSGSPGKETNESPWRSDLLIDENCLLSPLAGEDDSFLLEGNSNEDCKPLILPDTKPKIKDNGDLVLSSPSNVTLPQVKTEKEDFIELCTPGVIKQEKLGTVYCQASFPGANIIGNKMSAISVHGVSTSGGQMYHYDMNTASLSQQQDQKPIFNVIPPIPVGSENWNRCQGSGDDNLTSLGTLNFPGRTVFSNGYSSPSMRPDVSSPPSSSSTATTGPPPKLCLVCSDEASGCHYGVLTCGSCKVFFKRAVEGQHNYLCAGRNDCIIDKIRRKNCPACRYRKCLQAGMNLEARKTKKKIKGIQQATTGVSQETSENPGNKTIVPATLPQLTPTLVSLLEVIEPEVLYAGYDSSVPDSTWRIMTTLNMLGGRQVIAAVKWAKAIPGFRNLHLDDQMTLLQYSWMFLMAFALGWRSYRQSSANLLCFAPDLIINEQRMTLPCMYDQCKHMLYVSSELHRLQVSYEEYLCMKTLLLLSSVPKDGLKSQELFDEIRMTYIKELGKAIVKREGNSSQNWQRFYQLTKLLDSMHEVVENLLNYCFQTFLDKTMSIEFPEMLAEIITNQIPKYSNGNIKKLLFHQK

Mus musculus = assay: Antiinflammatory activity in mouse plasma assessed as inhibition of LPS-induced TNFalpha production at 10 mg/kg, po administered 1 hr before LPS challenge measured after 1 hr; format: functional
How it was run: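 Mice received compound orally in Cremophor RH 1 h before LPS challenge. Plasma TNF-α was measured 1 h after challenge. n = 8 per group; doses were 3 and 10 mg/kg.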

Progesterone receptor = biological target: T2, Progesterone receptor (Homo sapiens, UniProt P06401); assay: Displacement of tetramethylrhodamine-labeled RU-486 from human recombinant progesterone receptor expressed in baculovirus infected insect cells by fluorescence polarization assay
T2 sequence (P06401 whole entry): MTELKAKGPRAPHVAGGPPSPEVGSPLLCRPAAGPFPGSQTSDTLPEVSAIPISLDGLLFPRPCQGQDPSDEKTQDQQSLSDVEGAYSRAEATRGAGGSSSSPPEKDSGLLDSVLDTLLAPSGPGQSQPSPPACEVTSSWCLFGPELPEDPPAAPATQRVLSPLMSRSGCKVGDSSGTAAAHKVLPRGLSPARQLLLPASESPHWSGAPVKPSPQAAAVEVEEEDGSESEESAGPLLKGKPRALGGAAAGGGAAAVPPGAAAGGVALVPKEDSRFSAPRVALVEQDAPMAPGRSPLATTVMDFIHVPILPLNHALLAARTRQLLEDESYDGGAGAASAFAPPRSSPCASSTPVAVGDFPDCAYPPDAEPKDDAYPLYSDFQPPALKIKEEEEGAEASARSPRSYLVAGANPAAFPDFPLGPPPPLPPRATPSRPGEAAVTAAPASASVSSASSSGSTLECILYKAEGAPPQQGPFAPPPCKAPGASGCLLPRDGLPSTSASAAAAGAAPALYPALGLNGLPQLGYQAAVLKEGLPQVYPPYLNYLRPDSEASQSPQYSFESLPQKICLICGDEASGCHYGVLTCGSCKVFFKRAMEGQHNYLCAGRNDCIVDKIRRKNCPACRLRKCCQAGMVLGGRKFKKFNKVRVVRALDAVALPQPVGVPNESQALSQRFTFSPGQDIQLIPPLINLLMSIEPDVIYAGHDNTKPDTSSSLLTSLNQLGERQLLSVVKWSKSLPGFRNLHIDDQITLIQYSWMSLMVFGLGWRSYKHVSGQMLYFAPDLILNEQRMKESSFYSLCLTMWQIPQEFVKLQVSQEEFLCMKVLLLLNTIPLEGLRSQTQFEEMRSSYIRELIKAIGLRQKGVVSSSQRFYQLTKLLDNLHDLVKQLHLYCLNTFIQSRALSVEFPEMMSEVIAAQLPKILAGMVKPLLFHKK
How it was run: (§1)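 Fluorescence polarization competition assays with recombinant human receptors in lysates of baculovirus-infected insect cells. Reactions contained 1% DMSO and ran 1 h at room temperature.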

[2] = biological target: T3, Mineralocorticoid receptor (Homo sapiens, UniProt P08235); assay: Displacement of tetramethylrhodamine-labeled Dexamethasone from human recombinant mineralocorticoid receptor expressed in baculovirus infected insect cells by fluorescence polarization assay; how it was run: as §1
T3 sequence (P08235 whole entry): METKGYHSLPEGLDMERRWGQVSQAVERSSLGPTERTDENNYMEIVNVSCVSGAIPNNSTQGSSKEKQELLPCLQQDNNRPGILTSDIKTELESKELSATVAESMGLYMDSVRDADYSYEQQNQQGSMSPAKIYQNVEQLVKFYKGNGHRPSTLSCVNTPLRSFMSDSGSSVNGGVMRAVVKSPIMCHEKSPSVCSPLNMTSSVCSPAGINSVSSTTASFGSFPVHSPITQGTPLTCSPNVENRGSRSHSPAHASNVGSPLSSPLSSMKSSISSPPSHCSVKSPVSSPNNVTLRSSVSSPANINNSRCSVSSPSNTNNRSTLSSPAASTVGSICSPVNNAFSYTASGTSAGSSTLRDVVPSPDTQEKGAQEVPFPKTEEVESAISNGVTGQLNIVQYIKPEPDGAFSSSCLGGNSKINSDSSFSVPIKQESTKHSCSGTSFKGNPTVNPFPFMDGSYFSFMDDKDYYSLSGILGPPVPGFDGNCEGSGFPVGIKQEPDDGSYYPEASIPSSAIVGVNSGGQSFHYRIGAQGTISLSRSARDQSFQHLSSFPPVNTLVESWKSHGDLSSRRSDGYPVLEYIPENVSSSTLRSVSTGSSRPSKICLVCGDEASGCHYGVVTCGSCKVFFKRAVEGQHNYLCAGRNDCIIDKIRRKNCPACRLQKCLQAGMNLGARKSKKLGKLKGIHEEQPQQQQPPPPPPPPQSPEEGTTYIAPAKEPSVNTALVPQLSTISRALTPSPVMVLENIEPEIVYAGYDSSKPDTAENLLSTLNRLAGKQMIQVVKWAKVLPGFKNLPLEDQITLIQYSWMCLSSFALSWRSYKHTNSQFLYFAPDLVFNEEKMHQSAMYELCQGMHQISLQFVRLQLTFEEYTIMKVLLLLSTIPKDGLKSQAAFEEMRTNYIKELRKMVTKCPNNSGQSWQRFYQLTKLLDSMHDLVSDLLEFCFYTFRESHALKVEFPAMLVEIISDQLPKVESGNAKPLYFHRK

Glucocorticoid receptor = biological target: T4, Glucocorticoid receptor (Homo sapiens, UniProt P04150); assay: Agonist activity at glucocorticoid receptor in HFF assessed as inhibition of IL1-induced IL-6 production after 18 to 24 hrs; format: functional
T4 sequence (P04150 whole entry): T1 sequence (whole entry)

Row | Efficacy [1] | IC50 (Progesterone receptor) | IC50 [2] | IC50 (Glucocorticoid receptor) | Compound | inhibition in vivo at 10 mg/kg (Mus musculus)
1 | 98% | 0.207 µM | 0.19 µM | 0.006 µM | COc1ccc(F)cc1C(C)(C)C[C@@](O)(Cc1cc2ccccc2[nH]1)C(F)(F)F | 35%
2 | 74% | 0.745 µM | 0.23 µM | 0.028 µM | CC(C)(C[C@@](O)(Cc1cc2ccc(C#N)cc2[nH]1)C(F)(F)F)c1cc(S(C)(=O)=O)cc2c1OCC2 | 88%
